Measured values published in ChEMBL document CHEMBL4814000, “Discovery of β-carboline-(phenylsulfonyl)furoxan hybrids as potential anti-breast cancer agents” (Bioorg Med Chem Lett, 2021).
The source made the active and inactive calls. The rule behind the calls is not given here.

How the values were obtained:
[1] = tested on: MDA-MB-231; assay: Induction of cell cycle arrest in human MDA-MB-231 cells assessed as accumulation of cells at G1 phase at 0.3 uM after 72 hrs by propidium iodide staining based flow cytometry (reference value: 51.97 %); type: functional
Method in brief: (§1)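 Cell cycle: MDA-MB-231 cells held 72 h at 0, 0.15, 0.3 or 0.6 μM, harvested, PI-stained and analysed by flow cytometry for G1, S and G2/M percentages.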

[2] = tested on: MDA-MB-231; assay: Inhibition of cell adhesion in human MDA-MB-231 cells measured for 24 hrs by phase-contrast microscope method; type: functional, cell-based; conditions: dose 0.15-0.6 µM
Method in brief: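 Adhesion: MDA-MB-231 cells incubated with 0, 0.15, 0.3 or 0.6 μM, non-adherent cells washed off with PBS, attached cells counted by phase contrast microscopy; mean ± SD of three independent experiments.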

[3] = tested on: MDA-MB-231; assay: Induction of apoptosis in human MDA-MB-231 cells assessed as early apoptotic cells at 0.3 uM incubated for 72 hrs by annexin V-FITC staining based flow cytometry (reference value: 3.42%); type: functional
[4] = tested on: MDA-MB-231; assay: Induction of ROS generation in human MDA-MB-231 cells at 0.6 uM incubated for 72 hrs by DCFH-DA staining-based flow cytometric analysis (reference value: 3.04 %); type: functional
Method in brief: (§2)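 MDA-MB-231 cells exposed 72 h, then loaded with DCFH-DA and read on a FACScan flow cytometer as percent DCFH-DA-positive cells against DMSO-treated control; mean ± SD of three independent experiments.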

[5] = tested on: MDA-MB-231; assay: Induction of apoptosis in human MDA-MB-231 cells assessed as necrotic cells at 0.15 uM incubated for 72 hrs by annexin V-FITC staining based flow cytometry (reference value: 1.05%); type: functional
[6] = tested on: MDA-MB-231; assay: Induction of cell cycle arrest in human MDA-MB-231 cells assessed as accumulation of cells at G1 phase at 0.6 uM after 72 hrs by propidium iodide staining based flow cytometry (reference value: 51.97 %); type: functional; method in brief: as §1
[7] = Nitric oxide releasing activity assessed as amount of NO release measured up to 24 hrs by Griess assay; type: functional; conditions: time hrs <=24
Method in brief: (§3)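 Griess assay measuring NO released by compounds in vitro over time; values are averages of three independent experiments.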

[8] = tested on: MDA-MB-231; assay: Induction of cell cycle arrest in human MDA-MB-231 cells assessed as accumulation of cells at G2/M phase at 0.15 uM after 72 hrs by propidium iodide staining based flow cytometry (reference value: 10.90 %); type: functional; method in brief: as §1
[9] = tested on: MDA-MB-231; assay: Inhibition of cell migration in human MDA-MB-231 cells assessed as inhibition of wound healing rate measured for 24 hrs by phase contrast microscopy; type: functional, cell-based
Method in brief: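 Wound-healing: scratches made with pipette tips across MDA-MB-231 monolayers, then 24 h incubation at 0, 0.15, 0.3 or 0.6 μM; closure imaged by phase contrast microscopy and expressed as wound-healing rate; mean ± SD of three independent experiments.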

[10] = tested on: MDA-MB-231; assay: Induction of apoptosis in human MDA-MB-231 cells assessed as viable cells at 0.3 uM incubated for 72 hrs by annexin V-FITC staining based flow cytometry (reference value: 93.86%); type: functional; conditions: read-out: Activity
[11] = tested on: MDA-MB-231; assay: Induction of DNA damage in human MDA-MB-231 cells assessed as reduction in head DNA measured at 0.15 to 0.6 uM after 72 hrs by neutral comet assay; type: functional, cell-based; conditions: dose 0.15-0.6 µM
Method in brief: (§4)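 Neutral comet assay for double-strand breaks in MDA-MB-231 cells incubated 72 h; head DNA%, tail DNA%, tail moment and Olive tail moment scored, the moments in arbitrary units; mean ± SD of three independent experiments, p < 0.05 versus control.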

[12] = tested on: MDA-MB-231; assay: Induction of cell cycle arrest in human MDA-MB-231 cells assessed as accumulation of cells at S phase at 0.15 uM after 72 hrs by propidium iodide staining based flow cytometry (reference value: 37.12 %); type: functional; method in brief: as §1
[13] = tested on: MCF7; assay: Antiproliferative activity against human MCF7 cells assessed as reduction in cell viability incubated for 72 hrs by CCK-8 assay; type: functional, cell-based; conditions: MCF7, 72 h
Method in brief: (§5)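 CCK-8 viability assay on MCF-7 or MDA-MB-231 cells after 72 h compound exposure; IC50 taken as half inhibitory concentration, reported as mean ± SD of three independent experiments.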

[14] = tested on: MDA-MB-231; assay: Induction of apoptosis in human MDA-MB-231 cells assessed as late apoptotic cells at 0.15 uM incubated for 72 hrs by annexin V-FITC staining based flow cytometry (reference value: 1.67%); type: functional
[15] = tested on: MDA-MB-231; assay: Induction of DNA damage in human MDA-MB-231 cells assessed as increase olive tail moment measured at 0.15 to 0.6 uM after 72 hrs by neutral comet assay; type: functional, cell-based; conditions: dose 0.15-0.6 µM; method in brief: as §4
[16] = tested on: MDA-MB-231; assay: Induction of cell cycle arrest in human MDA-MB-231 cells assessed as accumulation of cells at S phase at 0.6 uM after 72 hrs by propidium iodide staining based flow cytometry (reference value: 37.12 %); type: functional; method in brief: as §1
[17] = tested on: MDA-MB-231; assay: Induction of DNA damage in human MDA-MB-231 cells assessed as increase in tail moment measured at 0.15 to 0.6 uM after 72 hrs by neutral comet assay; type: functional, cell-based; conditions: dose 0.15-0.6 µM; method in brief: as §4
[18] = tested on: MDA-MB-231; assay: Induction of apoptosis in human MDA-MB-231 cells assessed as viable cells at 0.15 uM incubated for 72 hrs by annexin V-FITC staining based flow cytometry (reference value: 93.86%); type: functional; conditions: read-out: Activity
[19] = tested on: MDA-MB-231; assay: Induction of cell cycle arrest in human MDA-MB-231 cells assessed as accumulation of cells at G2/M phase at 0.3 uM after 72 hrs by propidium iodide staining based flow cytometry (reference value: 10.90 %); type: functional; method in brief: as §1
[20] = tested on: MDA-MB-231; assay: Induction of cell cycle arrest in human MDA-MB-231 cells assessed as accumulation of cells at G2/M phase at 0.6 uM after 72 hrs by propidium iodide staining based flow cytometry (reference value: 10.90 %); type: functional; method in brief: as §1
[21] = Nitric oxide releasing activity assessed as amount of NO release measured at 3 hrs by Griess assay; type: functional; method in brief: as §3
[22] = tested on: MDA-MB-231; assay: Induction of DNA damage in human MDA-MB-231 cells assessed as increase in tail DNA measured at 0.15 to 0.6 uM after 72 hrs by neutral comet assay; type: functional, cell-based; conditions: dose 0.15-0.6 µM; method in brief: as §4
[23] = tested on: MDA-MB-231; assay: Induction of DNA damage in human MDA-MB-231 cells assessed as double-strand DNA breaks measured at 0.15 to 0.6 uM after 72 hrs by neutral comet assay; type: functional, cell-based; conditions: dose 0.15-0.6 µM; method in brief: as §4
[24] = tested on: MDA-MB-231; assay: Induction of apoptosis in human MDA-MB-231 cells assessed as early apoptotic cells at 0.15 uM incubated for 72 hrs by annexin V-FITC staining based flow cytometry (reference value: 3.42%); type: functional
[25] = tested on: MDA-MB-231; assay: Induction of cell cycle arrest in human MDA-MB-231 cells assessed as accumulation of cells at G1 phase at 0.15 uM after 72 hrs by propidium iodide staining based flow cytometry (reference value: 51.97 %); type: functional; method in brief: as §1
[26] = tested on: MDA-MB-231; assay: Induction of apoptosis in human MDA-MB-231 cells assessed as viable cells at 0.6 uM incubated for 72 hrs by annexin V-FITC staining based flow cytometry (reference value: 93.86%); type: functional; conditions: read-out: Activity
[27] = tested on: MDA-MB-231; assay: Induction of ROS generation in human MDA-MB-231 cells incubated for 72 hrs by DCFH-DA staining-based flow cytometric analysis relative to control; type: functional, cell-based; conditions: dose microM <=0.6, time 72.0 hrs; method in brief: as §2
[28] = tested on: MDA-MB-231; assay: Induction of apoptosis in human MDA-MB-231 cells assessed as late apoptotic cells at 0.3 uM incubated for 72 hrs by annexin V-FITC staining based flow cytometry (reference value: 1.67%); type: functional
[29] = tested on: MDA-MB-231; assay: Induction of apoptosis in human MDA-MB-231 cells assessed as early apoptotic cells at 0.6 uM incubated for 72 hrs by annexin V-FITC staining based flow cytometry (reference value: 3.42%); type: functional
[30] = tested on: MDA-MB-231; assay: Induction of apoptosis in human MDA-MB-231 cells assessed as late apoptotic cells at 0.6 uM incubated for 72 hrs by annexin V-FITC staining based flow cytometry (reference value: 1.67%); type: functional
[31] = tested on: MDA-MB-231; assay: Induction of cell cycle arrest in human MDA-MB-231 cells assessed as accumulation of cells at S phase at 0.3 uM after 72 hrs by propidium iodide staining based flow cytometry (reference value: 37.12 %); type: functional; method in brief: as §1
[32] = tested on: MDA-MB-231; assay: Induction of apoptosis in human MDA-MB-231 cells assessed as necrotic cells at 0.3 uM incubated for 72 hrs by annexin V-FITC staining based flow cytometry (reference value: 1.05%); type: functional
[33] = tested on: MDA-MB-231; assay: Induction of apoptosis in human MDA-MB-231 cells assessed as necrotic cells at 0.6 uM incubated for 72 hrs by annexin V-FITC staining based flow cytometry (reference value: 1.05%); type: functional
[34] = tested on: MDA-MB-231; assay: Antiinvasive activity against human MDA-MB-231 cells assessed as reduction in invasion incubated for 24 hrs by crystal violet staining based transwell assay; type: functional, cell-based; conditions: dose microM <=0.6, time 24.0 hrs
Method in brief: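 Transwell: MDA-MB-231 cells seeded in chambers with 0, 0.15, 0.3 or 0.6 μM for 24 h; cells crossing stained with crystal violet, imaged and counted; mean ± SD of three independent experiments.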

[35] = tested on: MDA-MB-231; assay: Antiproliferative activity against human MDA-MB-231 cells assessed as reduction in cell viability incubated for 72 hrs by CCK-8 assay; type: functional, cell-based; conditions: MDA-MB-231, 72 h; method in brief: as §5

For `COc1ccc(-c2nc(C(=O)NCCCOc3no[n+]([O-])c3S(=O)(=O)c3ccccc3)cc3c2[nH]c2ccccc23)cc1`, the Activity [1] was 42.88%, the inhibition [2] was “Dose-Dependent Effect” and the Activity [3] was 14.07%. It also gave an Activity [4] of 51.62%, an Activity [5] of 3.68% and an Activity [6] of 40.59%. The Activity [7] was “Active”, the Activity [8] was 13.64% and the inhibition [9] was “Dose-Dependent Effect”. For the same compound, the viability at 0.3 µM [10] was 72.3%, the Activity [11] was “Active” and the Activity [12] was 35.82%. For the same compound, the IC50 [13] was 0.89 µM, the Activity [14] was 4.39% and the Activity [15] was “Active”. For the same compound, the Activity [16] was 35.87%, the Activity [17] was “Active” and the viability at 0.15 µM [18] was 83.6%. For the same compound, the Activity [19] was 19.92%, the Activity [20] was 23.54% and the Activity [21] was 65 µM/L. For the same compound, the Activity [22] was “Active”, the Activity [23] was “Active” and the Activity [24] was 8.28%. The Activity [25] was 50.54%, the viability at 0.6 µM [26] was 44.2% and the Activity [27] was “Dose-Dependent Effect”. The Activity [28] was 9.92%, the Activity [29] was 29.88% and the Activity [30] was 24.3%. It also gave an Activity [31] of 37.2%, an Activity [32] of 3.7% and an Activity [33] of 1.61%. The Activity [34] was “Active” and the IC50 [35] was 0.62 µM.
